Assay results taken from ChEMBL document CHEMBL1134964, “Heterocyclic benzazole derivatives with antimycobacterial in vitro activity” (2002).
≈ marks a conversion by molar mass, not a printed value.

Columns and labels:
Assay type in all cases: functional
Mycobacterium avium [1] = test: In vitro minimum inhibitory concentration the compound for anti-mycobacterial activity was determined against Mycobacterium avium (My 330/88) by micromethod after 14 days of incubation; conditions: 336 h
Method in brief: (§1)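 Micromethod broth MIC. Compounds tested at 500, 250, 125, 32, 16, 8, 4 and 2, plus one intermediate level between 125 and 32. Plates incubated at 37 C and read at 7, 14 and 21 days. MIC is the lowest concentration at which growth of the mycobacteria was inhibited. MIC could not be set where solubility in the test medium was limited.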

Mycobacterium avium [2] = test: In vitro minimum inhibitory concentration the compound for anti-mycobacterial activity was determined against Mycobacterium avium (My 330/88) by micromethod after 21 days of incubation; conditions: 504 h; method in brief: as §1
[3] = test system: Mycobacterium tuberculosis; test: In vitro inhibition of Mycobacterium Tuberculosis (My 331/88) growth after 14 days culture.; conditions: 336 h; method in brief: as §1
[4] = test system: Mycobacterium tuberculosis; test: In vitro inhibition of Mycobacterium Tuberculosis (My 331/88) growth after 21 days culture.; conditions: 504 h; method in brief: as §1
Mycobacterium kansasii [5] = test: In vitro minimum inhibitory concentration the compound for anti-mycobacterial activity was determined against Mycobacterium kansasii (My 235/80) by micromethod after 14 days of incubation; conditions: 336 h
Mycobacterium kansasii [6] = test: In vitro minimum inhibitory concentration the compound for anti-mycobacterial activity was determined against Mycobacterium kansasii (My 235/80) by micromethod after 21 days of incubation; conditions: 504 h
Mycobacterium kansasii [7] = test: In vitro minimum inhibitory concentration the compound for anti-mycobacterial activity was determined against Mycobacterium kansasii (My 6 509/96) by micromethod after 14 days of incubation; conditions: 336 h
Mycobacterium kansasii [8] = test: In vitro minimum inhibitory concentration the compound for anti-mycobacterial activity was determined against Mycobacterium kansasii (My 6 509/96) by micromethod after 21 days of incubation; conditions: 504 h
Mycobacterium kansasii [9] = test: In vitro minimum inhibitory concentration the compound for anti-mycobacterial activity was determined against Mycobacterium kansasii (My 6 509/96) by micromethod after 7 days of incubation; conditions: 168 h
Mycobacterium kansasii [10] = test: In vitro inhibition of Mycobacterium Kansasi (My 235/80) growth after 7 days culture.; conditions: 168 h
Mycobacterium avium [11] = test: In vitro inhibition of Mycobacterium Avium growth after 14 days culture.; conditions: 336 h; method in brief: as §1
Mycobacterium avium [12] = test: In vitro inhibition of Mycobacterium Avium (My 330/88) growth after 21 days culture.; conditions: 504 h; method in brief: as §1
Mycobacterium kansasii [13] = test: In vitro inhibition of Mycobacterium Kansasi (My 6 509/96) growth after 14 days culture.; conditions: 336 h
Mycobacterium kansasii [14] = test: In vitro inhibition of Mycobacterium Kansasi (My 6 509/96) growth after 21 days culture.; conditions: 504 h
Mycobacterium kansasii [15] = test: In vitro inhibition of Mycobacterium Kansasi (My 6 509/96) growth after 7 days culture.; conditions: 168 h
Mycobacterium kansasii [16] = test: In vitro inhibition of Mycobacterium Kansasi (My 235/80) growth after 14 days culture.; conditions: 336 h
Mycobacterium kansasii [17] = test: In vitro inhibition of Mycobacterium Kansasi (My 235/80) growth after 21 days culture.; conditions: 504 h
HeLa = test: The compound was tested for cytotoxicity against HeLa cells.; conditions: Homo sapiens
[18] = Ratio of cytotoxicity to minimum inhibitory concentration of Mycobacterium tuberculosis My 331/88 was evaluated

Sc1nc2ccccc2s1 [2-MERCAPTOBENZOTHIAZOLE]
MIC (Mycobacterium avium [1]): > 62 µM
MIC (Mycobacterium avium [2]): > 62 µM
MIC [3]: 62 µM (≈ 10.4 µg/mL)
MIC [4]: 62 µM (≈ 10.4 µg/mL)
MIC (Mycobacterium kansasii [5]): 125 µM (≈ 20.9 µg/mL)
MIC (Mycobacterium kansasii [6]): > 125 µM
MIC (Mycobacterium kansasii [7]): > 62 µM
MIC (Mycobacterium kansasii [8]): > 62 µM
MIC (Mycobacterium kansasii [9]): 62 µM (≈ 10.4 µg/mL)
MIC (Mycobacterium kansasii [10]): 62 µM (≈ 10.4 µg/mL)

NNC(=O)c1ccncc1 [ISONIAZID]
MIC (Mycobacterium avium [11]): > 250 µM
MIC (Mycobacterium avium [12]): > 250 µM
MIC (Mycobacterium kansasii [13]): 2 µM (≈ 0.274 µg/mL)
MIC (Mycobacterium kansasii [14]): 4 µM (≈ 0.549 µg/mL)
MIC (Mycobacterium kansasii [15]): 2 µM (≈ 0.274 µg/mL)
MIC [3]: 0.5 µM (≈ 0.0686 µg/mL)
MIC [4]: 1 µM (≈ 0.137 µg/mL)
MIC (Mycobacterium kansasii [16]): > 250 µM
MIC (Mycobacterium kansasii [17]): > 250 µM
MIC (Mycobacterium kansasii [10]): > 250 µM

O=[N+]([O-])c1ccc(CSc2nc3ccccc3s2)cc1
MIC (Mycobacterium avium [11]): 32 µM (≈ 9.68 µg/mL)
MIC (Mycobacterium avium [12]): > 62 µM
MIC (Mycobacterium kansasii [13]): > 32 µM
MIC (Mycobacterium kansasii [14]): > 125 µM
MIC (Mycobacterium kansasii [15]): 32 µM (≈ 9.68 µg/mL)
MIC [3]: > 32 µM
MIC [4]: > 125 µM
MIC (Mycobacterium kansasii [16]): > 62 µM
MIC (Mycobacterium kansasii [17]): > 250 µM
MIC (Mycobacterium kansasii [10]): 32 µM (≈ 9.68 µg/mL)

O=[N+]([O-])c1ccc(CSc2nc3ccccc3o2)c([N+](=O)[O-])c1
CC50 (HeLa): 136 µM
MIC (Mycobacterium avium [11]): > 16 µM
MIC (Mycobacterium avium [12]): > 32 µM
MIC (Mycobacterium kansasii [13]): 8 µM (≈ 2.65 µg/mL)
MIC (Mycobacterium kansasii [14]): 8 µM (≈ 2.65 µg/mL)
MIC [3]: 8 µM (≈ 2.65 µg/mL)
MIC [4]: 8 µM (≈ 2.65 µg/mL)
MIC (Mycobacterium kansasii [5]): 4 µM (≈ 1.33 µg/mL)
MIC (Mycobacterium kansasii [6]): 4 µM (≈ 1.33 µg/mL)
MIC (Mycobacterium kansasii [9]): 4 µM (≈ 1.33 µg/mL)
MIC (Mycobacterium kansasii [10]): 4 µM (≈ 1.33 µg/mL)
Safety index [18]: 17

c1ccc(CSc2nc3ccccc3o2)cc1
MIC (Mycobacterium avium [11]): 62 µM (≈ 15 µg/mL)
MIC (Mycobacterium avium [12]): 125 µM (≈ 30.2 µg/mL)
MIC (Mycobacterium kansasii [13]): 125 µM (≈ 30.2 µg/mL)
MIC (Mycobacterium kansasii [14]): 250 µM (≈ 60.3 µg/mL)
MIC (Mycobacterium kansasii [15]): 32 µM (≈ 7.72 µg/mL)
MIC [3]: 250 µM (≈ 60.3 µg/mL)
MIC [4]: 500 µM (≈ 121 µg/mL)
MIC (Mycobacterium kansasii [16]): 250 µM (≈ 60.3 µg/mL)
MIC (Mycobacterium kansasii [17]): 250 µM (≈ 60.3 µg/mL)
MIC (Mycobacterium kansasii [10]): 125 µM (≈ 30.2 µg/mL)

O=[N+]([O-])c1cccc(CSc2nc3ccccc3o2)c1
MIC (Mycobacterium avium [11]): > 32 µM
MIC (Mycobacterium avium [12]): > 62 µM
MIC (Mycobacterium kansasii [13]): 32 µM (≈ 9.16 µg/mL)
MIC (Mycobacterium kansasii [14]): > 32 µM
MIC (Mycobacterium kansasii [15]): 32 µM (≈ 9.16 µg/mL)
MIC [3]: > 62 µM
MIC [4]: 125 µM (≈ 35.8 µg/mL)
MIC (Mycobacterium kansasii [16]): > 32 µM
MIC (Mycobacterium kansasii [17]): > 32 µM
MIC (Mycobacterium kansasii [10]): 32 µM (≈ 9.16 µg/mL)

O=[N+]([O-])c1ccccc1CSc1nc2ccccc2o1
MIC (Mycobacterium avium [11]): > 125 µM
MIC (Mycobacterium avium [12]): > 125 µM
MIC (Mycobacterium kansasii [13]): > 62 µM
MIC (Mycobacterium kansasii [14]): > 62 µM
MIC (Mycobacterium kansasii [15]): 62 µM (≈ 17.8 µg/mL)
MIC [3]: > 250 µM
MIC [4]: > 250 µM
MIC (Mycobacterium kansasii [16]): 125 µM (≈ 35.8 µg/mL)
MIC (Mycobacterium kansasii [17]): > 125 µM
MIC (Mycobacterium kansasii [10]): 125 µM (≈ 35.8 µg/mL)

O=[N+]([O-])c1cc(CSc2nc3ccccc3o2)cc([N+](=O)[O-])c1
CC50 (HeLa): > 151 µM
MIC (Mycobacterium avium [11]): > 16 µM
MIC (Mycobacterium avium [12]): > 32 µM
MIC (Mycobacterium kansasii [13]): 8 µM (≈ 2.65 µg/mL)
MIC (Mycobacterium kansasii [14]): 8 µM (≈ 2.65 µg/mL)
MIC (Mycobacterium kansasii [15]): 4 µM (≈ 1.33 µg/mL)
MIC [3]: 8 µM (≈ 2.65 µg/mL)
MIC [4]: 8 µM (≈ 2.65 µg/mL)
MIC (Mycobacterium kansasii [16]): 4 µM (≈ 1.33 µg/mL)
MIC (Mycobacterium kansasii [17]): 4 µM (≈ 1.33 µg/mL)
MIC (Mycobacterium kansasii [10]): 2 µM (≈ 0.663 µg/mL)
Safety index [18]: >18.9

O=[N+]([O-])c1ccc(CSc2nc3ccccc3s2)c([N+](=O)[O-])c1
CC50 (HeLa): > 144 µM
MIC (Mycobacterium avium [11]): > 32 µM
MIC (Mycobacterium avium [12]): > 32 µM
MIC (Mycobacterium kansasii [13]): 8 µM (≈ 2.78 µg/mL)
MIC (Mycobacterium kansasii [14]): > 32 µM
MIC (Mycobacterium kansasii [15]): 8 µM (≈ 2.78 µg/mL)
MIC [3]: 2 µM (≈ 0.695 µg/mL)
MIC [4]: 4 µM (≈ 1.39 µg/mL)
MIC (Mycobacterium kansasii [16]): 8 µM (≈ 2.78 µg/mL)
MIC (Mycobacterium kansasii [17]): 16 µM (≈ 5.56 µg/mL)
MIC (Mycobacterium kansasii [10]): 8 µM (≈ 2.78 µg/mL)
Safety index [18]: >72

O=[N+]([O-])c1ccc(CSc2nc3ccccc3o2)cc1
MIC (Mycobacterium avium [11]): > 32 µM
MIC (Mycobacterium avium [12]): > 62 µM
MIC (Mycobacterium kansasii [13]): 32 µM (≈ 9.16 µg/mL)
MIC (Mycobacterium kansasii [14]): > 32 µM
MIC (Mycobacterium kansasii [15]): 32 µM (≈ 9.16 µg/mL)
MIC [3]: > 62 µM
MIC [4]: > 125 µM
MIC (Mycobacterium kansasii [16]): 32 µM (≈ 9.16 µg/mL)
MIC (Mycobacterium kansasii [17]): > 62 µM
MIC (Mycobacterium kansasii [10]): 32 µM (≈ 9.16 µg/mL)

N#Cc1ccc(CSc2nc3ccccc3s2)cc1
MIC (Mycobacterium avium [11]): 32 µM (≈ 9.04 µg/mL)
MIC (Mycobacterium avium [12]): > 32 µM
MIC (Mycobacterium kansasii [13]): 32 µM (≈ 9.04 µg/mL)
MIC (Mycobacterium kansasii [14]): 32 µM (≈ 9.04 µg/mL)
MIC (Mycobacterium kansasii [15]): 16 µM (≈ 4.52 µg/mL)
MIC [3]: 62 µM (≈ 17.5 µg/mL)
MIC [4]: 62 µM (≈ 17.5 µg/mL)
MIC (Mycobacterium kansasii [16]): 250 µM (≈ 70.6 µg/mL)
MIC (Mycobacterium kansasii [17]): > 500 µM
MIC (Mycobacterium kansasii [10]): 125 µM (≈ 35.3 µg/mL)
